Experimental data: ChEMBL document CHEMBL5678808, “Human target validation of phosphoinositide 3-kinase (PI3K)β: effects on platelets and insulin sensitivity, using AZD6482 a novel PI3Kβ inhibitor” (J Thromb Haemost, 2012)
Calls of active or inactive are those of the source. No cut-off for these calls is given here.

How the values were obtained:
[1] = target: Mitogen-activated protein kinase 9 (Homo sapiens) (UniProt P45984); assay: Inhibition of human MAPK9 at 10 uM relative to control
[2] = target: Protein kinase C zeta type (Homo sapiens) (UniProt Q05513); assay: Inhibition of human PKCz at 10 uM relative to control
[3] = target: Serine/threonine-protein kinase pim-3 (Homo sapiens) (UniProt Q86V86); assay: Inhibition of human PIM3 at 10 uM relative to control
[4] = target: Protein kinase C alpha type (Homo sapiens) (UniProt P17252); assay: Inhibition of human PKCa at 10 uM relative to control
[5] = Inhibition of […] mouse thymoma viral oncogene homolog 1 (unknown origin) at 10 uM relative to control; details: Homo sapiens, condition thrombotic disease
[6] = target: Serine/threonine-protein kinase PAK 2 (Homo sapiens) (UniProt Q13177); assay: Inhibition of human PAK2 at 10 uM relative to control
Canis familiaris [7] = assay: Antithrombotic activity in Beagle dog model of arterial thrombosis and bleeding assessed as blood loss at 0.005 to 0.24 ug/kg/min, iv via bolus for 29 mins and measured for 15 mins; assay type: functional, organism-based; details: Canis lupus familiaris
How it was run: (§1)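 Modified Folts' model of thrombosis in a damaged, stenosed femoral artery of anesthetized dogs. Animals first received saline vehicle. Consecutive i.v. doses then followed, each given over a 30-min period as a bolus (0.03–1.3 μg kg−1) plus an infusion (0.005–0.24 μg kg min−1). Read-outs were cyclic flow reductions, expressed as % restoration of blood flow, plus bleeding time, blood loss and plasma drug exposure. Mean ± SEM, n = 6.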

[8] = target: Serine/threonine-protein kinase pim-1 (Homo sapiens) (UniProt P11309); assay: Inhibition of human PIM1 at 10 uM relative to control
[9] = target: Dual specificity mitogen-activated protein kinase kinase 1 (Homo sapiens) (UniProt Q02750); assay: Inhibition of mitogen activated protein kinase kinase 1 (unknown origin) at 10 uM relative to control
[10] = target: Serine/threonine-protein kinase PAK 5 (Homo sapiens) (UniProt Q9P286); assay: Inhibition of human PAK5 at 10 uM relative to control
Rattus norvegicus [11] = assay: Insulin sensitizing activity in Sprague-Dawley rat hyperinsulinemic-euglycemic glucose clamp model assessed as glucose level during infusion of human insulin at 1000 ug/kg/min, iv for 2 mins followed by 50 ug/kg/min, iv for 28 mins measured during clamp 2 by colorimetry (reference value: 8.1 +/- 0.7 mM); assay type: functional; details: time 30 min, 0.5 h
How it was run: (§2)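 Anesthetized rats; hyperinsulinemic–euglycemic clamp with human insulin infused. A baseline clamp (Clamp1) was followed by a second clamp (Clamp2) with vehicle or drug i.v. The drug was given as a low dose (1000 μg kg−1 + 50 μg kg min−1) or a high dose (6000 μg kg−1 + 300 μg kg min−1). Steady-state glucose infusion rate for euglycemia was recorded, with plasma glucose, human insulin and total insulin; mean ± SEM, n = 4–5/group.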

[12] = Toxicity in Sprague-Dawley rat assessed as change in blood pressure at 30000 ug/kg, iv for 2 mins followed by 1500 ug/kg/min, iv for 28 mins; assay type: organism-based; details: in vivo, 30 mg/kg, 0.5 h, time 30 min
Canis familiaris [13] = assay: Antithrombotic activity in Beagle dog model of arterial thrombosis and bleeding assessed as increase in bleeding time at 0.005 to 0.24 ug/kg/min, iv via bolus for 29 mins and measured for 15 mins; assay type: functional, organism-based; details: Canis lupus familiaris; how it was run: as §1
[14] = target: MAP kinase-activated protein kinase 5 (Homo sapiens) (UniProt Q8IW41); assay: Inhibition of human MAPKAPK5 at 10 uM relative to control
Homo sapiens = species: Homo sapiens; assay: Inhibition of human CDK2/Cyclin A at 10 uM relative to control
[15] = target: Serine/threonine-protein kinase Nek7 (Homo sapiens) (UniProt Q8TDX7); assay: Inhibition of human NEK7 at 10 uM relative to control
Rattus norvegicus [16] = assay: Insulin sensitizing activity in Sprague-Dawley rat hyperinsulinemic-euglycemic glucose clamp model assessed as basal glucose level during infusion of human insulin at 1000 ug/kg/min, iv for 2 mins followed by 50 ug/kg/min, iv for 28 mins by colorimetry (reference value: 8.1 +/- 0.7 mM); assay type: functional; details: time 30 min, 0.5 h; how it was run: as §2
[17] = target: Mitogen-activated protein kinase 14 (Homo sapiens, UniProt Q16539); assay: Inhibition of human p38a
[18] = target: Ribosomal protein S6 kinase alpha-5 (Homo sapiens) (UniProt O75582); assay: Inhibition of human MSK1 at 10 uM relative to control
[19] = target: MAP kinase-activated protein kinase 3 (Homo sapiens) (UniProt Q16644); assay: Inhibition of human MAPKAP-K3 at 10 uM relative to control
[20] = target: Proto-oncogene tyrosine-protein kinase LCK (Mus musculus) (UniProt P06240); assay: Inhibition of mouse LCK at 10 uM relative to control
[21] = target: Homeodomain-interacting protein kinase 3 (Homo sapiens) (UniProt Q9H422); assay: Inhibition of human HIPK3 at 10 uM relative to control
[22] = Inhibition of PI3Kbeta in Beagle dog whole blood assessed as reduction in ADP-induced platelet aggregation preincubated for 5 mins followed by ADP addition and measured for 6 mins by impedance aggregometry; assay type: tissue-based; details: Canis lupus familiaris
How it was run: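 Ex vivo whole blood impedance aggregometry (Multiplate) with ADP as agonist, using blood drawn from anesthetized dogs in the Folts' model. Dogs were given i.v. bolus plus infusion doses over consecutive 30-min periods. Inhibition was related to measured plasma drug concentration to derive EC50. Mean ± SEM, n = 6.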

[23] = target: Casein kinase 2 (Homo sapiens) (UniProt P67870+P68400+P19784+Q8NEV1); assay: Inhibition of human CK2 at 10 uM relative to control; assay type: protein assay
[24] = target: MAP kinase-interacting serine/threonine-protein kinase 2 (Homo sapiens) (UniProt Q9HBH9); assay: Inhibition of human MNK2 at 10 uM relative to control
[25] = target: DNA-dependent protein kinase catalytic subunit (Homo sapiens, UniProt P78527); assay: Inhibition of human DNA-PK assessed as reduction in protein phosphorylation by ELISA
How it was run: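 Recombinant human DNA-PK was tested in a functional assay, with substrate protein phosphorylation read by ELISA. IC50 is reported as mean ± SEM, with the number of determinations given.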

[26] = Toxicity in Sprague-Dawley rat assessed as change in heart rate at 1000 ug/kg, iv for 2 mins followed by 50 ug/kg/min, iv for 28 mins; assay type: organism-based; details: in vivo, 1 mg/kg, 0.5 h, time 30 min
How it was run: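 Overnight-fasted anesthetized rats got three consecutive escalating i.v. doses over 30 min each (n = 4/group). Heart rate and blood pressure were followed alongside end-of-interval blood samples for plasma drug exposure, glucose and insulin (relative HOMA index experiments).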

[27] = Inhibition of PI3Kbeta in Beagle dog whole blood assessed as reduction in ADP-induced thrombus formation at 1 uM relative to control; details: Canis lupus familiaris, condition thrombotic disease
[28] = target: Epidermal growth factor receptor (Homo sapiens, UniProt P00533); assay: Inhibition of human EGFR
[29] = target: 3-phosphoinositide-dependent protein kinase 1 (Homo sapiens) (UniProt O15530); assay: Inhibition of human PDPK1 at 10 uM relative to control

Chain of Protein kinase C zeta type (Homo sapiens) (Q05513 whole entry): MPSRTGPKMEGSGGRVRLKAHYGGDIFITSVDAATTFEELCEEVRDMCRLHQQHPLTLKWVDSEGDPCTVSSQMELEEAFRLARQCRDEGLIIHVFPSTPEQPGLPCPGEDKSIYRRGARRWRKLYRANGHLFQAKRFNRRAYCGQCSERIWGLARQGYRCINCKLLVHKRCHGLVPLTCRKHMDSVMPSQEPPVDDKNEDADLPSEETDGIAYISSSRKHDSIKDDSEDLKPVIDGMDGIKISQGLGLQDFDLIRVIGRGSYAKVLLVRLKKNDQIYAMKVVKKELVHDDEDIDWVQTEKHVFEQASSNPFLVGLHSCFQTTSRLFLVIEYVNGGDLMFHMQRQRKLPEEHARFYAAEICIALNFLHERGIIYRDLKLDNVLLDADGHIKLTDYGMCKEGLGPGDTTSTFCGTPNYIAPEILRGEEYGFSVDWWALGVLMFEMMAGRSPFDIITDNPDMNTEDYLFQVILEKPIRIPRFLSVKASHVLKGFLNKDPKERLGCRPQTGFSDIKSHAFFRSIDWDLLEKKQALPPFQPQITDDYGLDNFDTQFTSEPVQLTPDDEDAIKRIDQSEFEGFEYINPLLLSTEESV
Chain of MAP kinase-activated protein kinase 5 (Homo sapiens) (Q8IW41 whole entry): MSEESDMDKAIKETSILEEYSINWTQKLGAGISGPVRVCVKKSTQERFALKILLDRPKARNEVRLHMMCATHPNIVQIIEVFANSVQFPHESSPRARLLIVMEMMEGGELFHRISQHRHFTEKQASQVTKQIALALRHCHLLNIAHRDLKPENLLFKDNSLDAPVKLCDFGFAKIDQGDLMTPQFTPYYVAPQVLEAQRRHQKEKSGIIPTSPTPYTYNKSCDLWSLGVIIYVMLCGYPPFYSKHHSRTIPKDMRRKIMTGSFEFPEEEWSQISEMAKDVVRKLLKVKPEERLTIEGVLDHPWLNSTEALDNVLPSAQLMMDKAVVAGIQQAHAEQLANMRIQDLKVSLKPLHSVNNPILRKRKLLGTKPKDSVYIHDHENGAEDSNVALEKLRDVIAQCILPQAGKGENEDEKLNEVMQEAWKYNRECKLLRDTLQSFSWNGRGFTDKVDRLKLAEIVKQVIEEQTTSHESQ
Chain of Mitogen-activated protein kinase 9 (Homo sapiens) (P45984 whole entry, looked up): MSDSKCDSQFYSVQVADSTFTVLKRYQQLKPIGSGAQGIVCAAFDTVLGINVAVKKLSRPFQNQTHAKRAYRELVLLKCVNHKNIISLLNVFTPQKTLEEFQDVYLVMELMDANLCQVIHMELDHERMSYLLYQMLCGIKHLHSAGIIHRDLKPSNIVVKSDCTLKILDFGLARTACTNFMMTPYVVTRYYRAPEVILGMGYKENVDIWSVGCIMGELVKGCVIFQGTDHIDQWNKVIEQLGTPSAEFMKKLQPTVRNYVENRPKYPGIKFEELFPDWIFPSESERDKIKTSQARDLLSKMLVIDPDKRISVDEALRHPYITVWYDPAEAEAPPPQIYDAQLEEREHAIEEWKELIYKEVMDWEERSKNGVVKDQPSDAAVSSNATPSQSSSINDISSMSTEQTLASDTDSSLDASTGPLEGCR
Chain of MAP kinase-interacting serine/threonine-protein kinase 2 (Homo sapiens) (Q9HBH9 whole entry, looked up): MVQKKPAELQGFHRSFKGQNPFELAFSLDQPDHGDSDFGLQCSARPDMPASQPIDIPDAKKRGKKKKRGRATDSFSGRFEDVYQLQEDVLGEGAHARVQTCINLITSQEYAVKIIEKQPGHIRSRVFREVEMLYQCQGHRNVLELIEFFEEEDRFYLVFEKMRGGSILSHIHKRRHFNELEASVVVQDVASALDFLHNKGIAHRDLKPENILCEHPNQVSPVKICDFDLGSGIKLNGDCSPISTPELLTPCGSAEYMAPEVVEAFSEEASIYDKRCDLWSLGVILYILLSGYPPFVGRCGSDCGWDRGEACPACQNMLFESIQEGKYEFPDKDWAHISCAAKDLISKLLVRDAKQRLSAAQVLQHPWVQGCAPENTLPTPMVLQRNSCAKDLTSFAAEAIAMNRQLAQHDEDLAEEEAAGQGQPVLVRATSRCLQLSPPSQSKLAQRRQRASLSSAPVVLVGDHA
Chain of Ribosomal protein S6 kinase alpha-5 (Homo sapiens) (O75582 whole entry, looked up): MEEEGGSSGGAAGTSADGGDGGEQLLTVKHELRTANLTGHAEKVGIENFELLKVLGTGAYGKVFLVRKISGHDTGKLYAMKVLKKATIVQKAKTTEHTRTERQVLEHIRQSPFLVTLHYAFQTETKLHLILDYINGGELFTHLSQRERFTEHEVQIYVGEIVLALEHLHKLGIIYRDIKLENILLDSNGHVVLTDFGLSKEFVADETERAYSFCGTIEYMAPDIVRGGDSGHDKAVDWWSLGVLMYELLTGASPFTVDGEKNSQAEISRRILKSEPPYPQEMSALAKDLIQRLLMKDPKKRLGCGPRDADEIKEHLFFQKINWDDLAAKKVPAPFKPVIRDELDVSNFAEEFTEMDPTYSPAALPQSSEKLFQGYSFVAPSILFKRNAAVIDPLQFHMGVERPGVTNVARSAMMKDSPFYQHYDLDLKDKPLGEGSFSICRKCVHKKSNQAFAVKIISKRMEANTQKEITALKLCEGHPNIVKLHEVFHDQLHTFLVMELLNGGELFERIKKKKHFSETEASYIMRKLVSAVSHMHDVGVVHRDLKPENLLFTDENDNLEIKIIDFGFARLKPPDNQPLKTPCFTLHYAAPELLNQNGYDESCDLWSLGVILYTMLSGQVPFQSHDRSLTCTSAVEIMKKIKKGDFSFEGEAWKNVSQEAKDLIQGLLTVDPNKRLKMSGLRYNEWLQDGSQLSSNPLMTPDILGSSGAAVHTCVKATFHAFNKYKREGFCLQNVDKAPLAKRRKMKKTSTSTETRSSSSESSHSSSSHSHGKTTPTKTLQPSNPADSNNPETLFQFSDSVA
Chain of Serine/threonine-protein kinase PAK 2 (Homo sapiens) (Q13177 whole entry): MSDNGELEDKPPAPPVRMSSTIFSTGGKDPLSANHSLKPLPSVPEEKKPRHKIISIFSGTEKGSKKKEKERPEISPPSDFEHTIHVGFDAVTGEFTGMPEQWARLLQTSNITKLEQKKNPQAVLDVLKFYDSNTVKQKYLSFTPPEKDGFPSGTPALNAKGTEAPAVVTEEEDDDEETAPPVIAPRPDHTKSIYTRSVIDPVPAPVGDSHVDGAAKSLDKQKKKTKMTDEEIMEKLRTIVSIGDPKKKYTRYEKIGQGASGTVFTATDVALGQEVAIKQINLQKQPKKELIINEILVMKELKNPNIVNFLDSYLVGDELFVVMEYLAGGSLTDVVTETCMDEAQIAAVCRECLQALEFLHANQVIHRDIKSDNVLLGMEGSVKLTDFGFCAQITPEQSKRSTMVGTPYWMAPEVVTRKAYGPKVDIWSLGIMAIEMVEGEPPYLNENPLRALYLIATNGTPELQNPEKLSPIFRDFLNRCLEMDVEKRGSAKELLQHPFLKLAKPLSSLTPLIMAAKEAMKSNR
Chain of Serine/threonine-protein kinase pim-1 (Homo sapiens) (P11309 whole entry, looked up): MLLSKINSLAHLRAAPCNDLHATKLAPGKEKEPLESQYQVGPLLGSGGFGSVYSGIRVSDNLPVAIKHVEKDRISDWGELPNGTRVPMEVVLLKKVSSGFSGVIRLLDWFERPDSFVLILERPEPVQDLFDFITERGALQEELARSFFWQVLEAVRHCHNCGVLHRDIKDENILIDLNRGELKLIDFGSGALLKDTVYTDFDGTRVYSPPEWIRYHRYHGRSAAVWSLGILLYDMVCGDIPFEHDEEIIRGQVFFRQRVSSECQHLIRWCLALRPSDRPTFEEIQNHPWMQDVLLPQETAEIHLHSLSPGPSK
Chain of Serine/threonine-protein kinase Nek7 (Homo sapiens) (Q8TDX7 whole entry, looked up, the tested form may be a part): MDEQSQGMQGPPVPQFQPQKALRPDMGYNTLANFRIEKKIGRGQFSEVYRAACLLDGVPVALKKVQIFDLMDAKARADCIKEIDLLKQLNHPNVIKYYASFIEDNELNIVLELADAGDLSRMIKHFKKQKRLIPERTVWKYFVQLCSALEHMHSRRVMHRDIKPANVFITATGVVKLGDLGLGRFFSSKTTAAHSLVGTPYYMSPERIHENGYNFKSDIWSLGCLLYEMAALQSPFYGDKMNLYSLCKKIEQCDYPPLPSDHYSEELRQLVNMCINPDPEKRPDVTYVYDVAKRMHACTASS
Chain of Proto-oncogene tyrosine-protein kinase LCK (Mus musculus) (P06240 whole entry, looked up): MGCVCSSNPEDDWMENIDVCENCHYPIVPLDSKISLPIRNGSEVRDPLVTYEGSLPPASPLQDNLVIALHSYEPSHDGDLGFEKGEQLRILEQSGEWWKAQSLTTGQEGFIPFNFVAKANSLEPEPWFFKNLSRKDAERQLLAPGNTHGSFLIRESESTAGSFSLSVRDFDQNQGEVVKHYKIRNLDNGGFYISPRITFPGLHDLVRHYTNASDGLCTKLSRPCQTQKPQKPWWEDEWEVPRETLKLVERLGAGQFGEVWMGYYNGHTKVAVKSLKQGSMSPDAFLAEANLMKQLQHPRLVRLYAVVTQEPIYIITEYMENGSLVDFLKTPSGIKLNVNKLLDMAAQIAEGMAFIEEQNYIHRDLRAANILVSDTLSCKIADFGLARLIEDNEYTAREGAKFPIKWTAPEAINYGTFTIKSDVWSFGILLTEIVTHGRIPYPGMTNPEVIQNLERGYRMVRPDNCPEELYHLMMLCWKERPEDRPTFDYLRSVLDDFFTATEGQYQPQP

## Cc1cc([C@@H](C)Nc2ccccc2C(=O)O)c2nc(N3CCOCC3)cc(=O)n2c1 [AZD-6482]
[1]
  inhibition: 0.2%
[2]
  inhibition: 13%
[3]
  inhibition: -5.9%
[4]
  inhibition: -0.9%
[5]
  inhibition at 10 µM: 2.1%
[6]
  inhibition: 3.9%
Canis familiaris [7]
  Activity: inactive
[8]
  inhibition: 24%
[9]
  inhibition: 11%
[10]
  inhibition: 21%
Rattus norvegicus [11]
  Activity: 7.2 mM
[12]
  Activity: Non-Toxic
Canis familiaris [13]
  Activity: inactive
[14]
  inhibition: 9.9%
Homo sapiens
  inhibition: -1.6%
[15]
  inhibition: 7.1%
Rattus norvegicus [16]
  Activity: 7.6 mM
[17]
  IC50: > 671000 nM
[18]
  inhibition: -4.2%
[19]
  inhibition: 8.3%
[20]
  inhibition: 11%
[21]
  inhibition: 7.2%
[22]
  EC50: 130 nM
[23]
  inhibition: 4.2%
[24]
  inhibition: 6.2%
[25]
  IC50: 420 nM
[26]
  Activity: Non-Toxic
[27]
  inhibition at 1 µM: > 80%
[28]
  IC50: > 298000 nM
[29]
  inhibition: 16%
